The structures appear in SMILES notation. In brackets after ≈: the same amount, converted by molar mass. Activity calls are given as the source filed them. The rule behind the calls is not given here.

Consider one compound from ChEMBL document CHEMBL4373706, “Discovery of Inhibitors of Aurora/PLK Targets as Anticancer Agents” (J Med Chem, 2019).

Data set [1] in a line: Solubility of the compound in DMSO. The data set is classed as physicochemical. The method, boiled down: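 Solubility of the compound measured at 25±0.2°C, separately in water and in DMSO; reported in µg/mL.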
Data set [2] has as its system HCT-116. Nature of the data set: Antitumor activity against human HCT116 cells xenografted in BALB/c mouse assessed as survival rate at 1 mg/kg, iv administered every 3 days for 60 days relative to control. To be noted: HCT-116, iv. The data set is classed as functional.
The test system of data set [3] is HCT-116. The data set is described as follows: Induction of apoptosis in human HCT116 cells measured after 48 hrs by Annexin V-FITC/propidium iodide staining-based flow cytometry. In kind it is functional, cell-based.
Data set [4] is described as follows: Cmax in Sprague-Dawley rat at 10 mg/kg, iv administered […] by LC-MS/MS analysis. The data set is classed as ADME, organism-based. To be noted: in vivo. Also on record: dose 10 mg/kg, route intravenous.
The nature of data set [5]: Toxicity in BALB/c mouse xenografted with human HCT116 cells assessed as change in body weight at 1 to 5 mg/kg, iv administered every 3 days for 24 days measured post-last dose. The data set is classed as organism-based. To be noted: in vivo. On the technique in general: A xenograft is tissue or cells of one species grown in another, often human tumour cells in immunodeficient mice.

The test system of data set [6] is HCT-116. Nature of the data set: Antitumor activity against human HCT116 cells xenografted in BALB/c mouse assessed as reduction in tumor growth at 5 mg/kg, iv administered every 3 days for 24 days measured at 3 days interval during compound dosing. The data set is classed as functional, organism-based.
The next data set deals with T1, Aurora kinase C (Homo sapiens, UniProt Q9UQB9).
T1 sequence (Q9UQB9 whole entry): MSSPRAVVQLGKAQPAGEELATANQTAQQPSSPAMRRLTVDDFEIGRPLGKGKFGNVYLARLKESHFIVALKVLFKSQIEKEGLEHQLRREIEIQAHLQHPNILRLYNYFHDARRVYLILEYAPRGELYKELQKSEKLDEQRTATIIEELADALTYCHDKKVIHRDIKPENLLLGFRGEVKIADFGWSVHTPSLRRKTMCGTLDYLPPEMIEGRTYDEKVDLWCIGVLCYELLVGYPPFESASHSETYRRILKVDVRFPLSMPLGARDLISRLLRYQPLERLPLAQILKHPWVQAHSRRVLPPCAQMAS
The data set is described as follows: Binding affinity to wild-type human full length AURKC (M1 to S275 residues) expressed in bacterial expression system measured after 1 hr by Kinomescan method. A digest of the protocol:
(§1)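 KINOMEscan competition binding assay. A 321-kinase panel was first screened at 10 μM compound, and binding affinities were then determined for Aurora and PLK family members.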

Data set [7] relates to HCT-116. Nature of the data set: Induction of apoptosis in human HCT116 cells assessed as apoptotic cell population at 10 uM measured after 48 hrs by Annexin V-FITC/propidium iodide staining-based flow cytometry (reference value: 5.9%). In kind it is functional. Background: A flow cytometer gives signals particle by particle.
Data set [8] deals with HCT-116. The data set is described as follows: Cell cycle arrest in human HCT116 cells assessed as accumulation at G2/M phase at 10 uM measured after 24 to 48 hrs by propidium iodide staining-based flow cytometry (reference value: 3.37%). In kind it is functional.
The subject of data set [9] is HCT-116. The data set is described as follows: Cell cycle arrest in human HCT116 cells assessed as increase in accumulation at G2/M phase measured after 24 to 48 hrs by propidium iodide staining-based flow cytometry. The data set is classed as functional.
Data set [10] can be described thus: AUC (0 to infinity) in Sprague-Dawley rat at 50 mg/kg, po administered via gastric gavage by LC-MS/MS analysis. The data set is classed as ADME, organism-based. Further details: dose 50 mg/kg, time infinity, route oral. To be noted: in vivo.
Data set [11] has as its system HCT-116. Nature of the data set: Induction of apoptosis in human HCT116 cells assessed as apoptotic cell population at 5 uM measured after 48 hrs by Annexin V-FITC/propidium iodide staining-based flow cytometry (reference value: 5.9%). In kind it is functional.
Data set [12] in a line: Toxicity in BALB/c mouse xenografted with human HCT116 cells assessed as change in body weight at 10 mg/kg, iv administered every 3 days for 24 days measured post-last dose. The data set is classed as organism-based. To be noted: in vivo.
The target of the next data set is T2, Aurora kinase A (Homo sapiens, UniProt O14965).
T2 sequence (O14965 whole entry): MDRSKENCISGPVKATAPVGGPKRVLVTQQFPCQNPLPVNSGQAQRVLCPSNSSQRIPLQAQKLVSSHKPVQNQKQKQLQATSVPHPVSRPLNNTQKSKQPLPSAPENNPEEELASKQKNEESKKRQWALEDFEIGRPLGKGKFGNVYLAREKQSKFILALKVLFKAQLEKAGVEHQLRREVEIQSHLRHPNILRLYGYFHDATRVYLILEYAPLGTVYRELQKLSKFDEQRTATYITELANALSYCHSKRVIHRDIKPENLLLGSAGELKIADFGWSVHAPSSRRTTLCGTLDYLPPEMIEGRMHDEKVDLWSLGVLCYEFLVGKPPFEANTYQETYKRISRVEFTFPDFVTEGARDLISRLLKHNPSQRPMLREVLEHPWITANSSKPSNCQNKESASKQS
Nature of the data set: Binding affinity to wild-type human partial length AURKA (E122 to K401 residues) expressed in mammalian expression system measured after 1 hr by Kinomescan method. A digest of the protocol: as §1

For data set [13], the system named is HCT-116. The data set is described as follows: Antitumor activity against human HCT116 cells xenografted in BALB/c mouse assessed as mean survival days at 1 mg/kg, iv administered every 3 days for 60 days (reference value: 25 day). The data set is classed as functional.
Data set [14] deals with T3, Mitogen-activated protein kinase 15 (Homo sapiens, UniProt Q8TD08).
T3 sequence (Q8TD08 whole entry): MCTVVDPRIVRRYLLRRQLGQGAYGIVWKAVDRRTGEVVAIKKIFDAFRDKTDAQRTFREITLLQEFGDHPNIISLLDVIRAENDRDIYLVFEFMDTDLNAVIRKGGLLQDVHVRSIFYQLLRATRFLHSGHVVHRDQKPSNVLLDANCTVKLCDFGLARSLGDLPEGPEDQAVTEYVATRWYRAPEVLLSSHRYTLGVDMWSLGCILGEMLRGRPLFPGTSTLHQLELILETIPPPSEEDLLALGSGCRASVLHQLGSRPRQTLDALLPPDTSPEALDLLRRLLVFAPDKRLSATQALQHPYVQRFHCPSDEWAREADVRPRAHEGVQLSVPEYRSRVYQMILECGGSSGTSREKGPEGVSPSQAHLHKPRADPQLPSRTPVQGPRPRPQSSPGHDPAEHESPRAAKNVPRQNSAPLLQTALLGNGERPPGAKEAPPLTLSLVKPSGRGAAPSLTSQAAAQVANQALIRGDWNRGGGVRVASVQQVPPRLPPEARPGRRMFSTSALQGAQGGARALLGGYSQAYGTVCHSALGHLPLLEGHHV
Nature of the data set: Binding affinity to wild-type human partial length ERK8 (M1 to P437 residues) expressed in bacterial expression system measured after 1 hr by kinomescan method. To be noted: pooled result: one value given for 7 cell lines, strains, targets or settings.

For data set [15], the system named is HCT-116. The data set is described as follows: Antitumor activity against human HCT116 cells xenografted in BALB/c mouse assessed as mean survival days at 10 mg/kg, iv administered every 3 days for 60 days (reference value: 25 day). The data set is classed as functional.
Data set [16] in a line: Half life in Sprague-Dawley rat at 10 mg/kg, iv administered […] by LC-MS/MS analysis. In kind it is ADME, organism-based. To be noted: in vivo.
Another data set deals with MCF7. The data set is described as follows: Antiproliferative activity against human MCF7 cells measured after 48 hrs by MTT assay. The data set is classed as functional, cell-based. To be noted: MCF7, 48 h. A digest of the protocol:
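Cells were exposed to a range of compound concentrations for 48 h. MTT reagent was then added and absorbance read at 490 nm. Viability was normalized to vehicle control set as 100%, from n = 3 independent experiments, and IC50 was taken from the dose–response curves.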
In general terms: Tetrazolium dyes change colour on reduction, which living cells bring about.

Data set [17] concerns the target Cyclin-dependent kinase 6 (Homo sapiens, UniProt Q00534). The data set is described as follows: Binding affinity to wild-type human full-length CDK6 (M1 to A326 residues) expressed in mammalian expression system measured after 1 hr by kinomescan method. To be noted: pooled result: one value given for 15 cell lines, strains, targets or settings.

Cyclin-dependent kinase 6, sequence (Q00534 whole entry, the tested form may be a part): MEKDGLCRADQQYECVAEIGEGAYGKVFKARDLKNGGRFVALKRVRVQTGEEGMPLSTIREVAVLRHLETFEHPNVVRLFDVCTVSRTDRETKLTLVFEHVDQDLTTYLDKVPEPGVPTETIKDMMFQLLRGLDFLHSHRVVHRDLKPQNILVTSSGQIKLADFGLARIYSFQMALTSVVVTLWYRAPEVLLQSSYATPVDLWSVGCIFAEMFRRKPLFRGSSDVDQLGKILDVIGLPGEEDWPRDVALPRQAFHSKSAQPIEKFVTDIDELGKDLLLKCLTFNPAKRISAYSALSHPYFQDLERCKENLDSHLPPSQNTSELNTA

Usually solubility stands for the dissolved amount per volume that the medium holds. Read a high solubility as much dissolved substance. Usually Cmax stands for the peak of the concentration-time curve. As usually defined, the Kd is the concentration at which binding is half-saturated. Low values mean tighter binding, high ones weaker binding. What is called AUC is concentration integrated over time. A higher AUC goes with more exposure. A word on the half-life: it is the time in which the quantity being followed falls by half. High values mean slow loss, low ones fast loss. For orientation: IC50 means the concentration that inhibits the measured activity by half. Read a low IC50 as greater potency in that assay. `O=C(Nc1ccc2cc(C(=O)Nc3nccs3)ccc2c1)c1ccc(Cl)c(Cl)c1` displayed a solubility in [1] of 286 µg/mL (≈ 647 µM). The survival at 1 mg/kg with HCT-116 [2] was greater than 25%. The Activity result with HCT-116 [3] is “Dose-dependent effect”; in [5], “Non-Toxic”; in the data set with HCT-116 [7], 91.4%; with HCT-116 [8] it was 29.66%; in the data set on HCT-116 [9], “Dose-dependent effect”; in the data set with HCT-116 [11] it was 61.7%. Also, the Activity result in data set [12] is on record as “Toxic”. Besides, in data set [4], the highest level (Cmax) was 78.5 µg/mL. The result with HCT-116 [6] was Active. For the same compound, the equilibrium dissociation constant (Kd) at Aurora kinase C turned out to be 0.289 µM; on Aurora kinase A, 0.023 µM; in data set [14] it was 5.32 µM; in data set [17], 8.02 µM. For the same compound, in [10], the exposure (AUC) was found to be 819.495 µg·h/mL. Besides, the MSD with HCT-116 [13] was 37.5 days; in the data set on HCT-116 [15] it was greater than 20 days. The half-life in data set [16] was 16.2 h. Besides, inhibition in the data set on MCF7 was half-maximal at 2.3 µM (IC50).
